Screening results (PubChem)
Wnt act = activates Wnt/beta-catenin signaling in a reporter cell assay; activator, plate reader; activation, % at 9.35 µM; 1.2% of 300,000 active; in the data active = activation above about 30%, passing the limit was not always enough
esBAF inh = blocks esBAF chromatin remodeling in mouse ES cells | AID 602393 | Bmi1-luciferase knock-in reporter, 24 h; 100% = twice the neutral-well signal | 2% of 350,000 active | reporter increase, % at 12.5 µM; in the data active = activation above about 40%;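 note: a rise in the Bmi1 reporter signal indicates esBAF inhibition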
MITF TRPM1 HTS = activators of MITF-driven TRPM1 promoter activity in SK-MEL-5 cells. SK-MEL-5 TRPM1-promoter luciferase, 24 h; % of positive control, neutral wells = 0. activation, % at 12.5 µM. 0.75% of 300,000 active;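 active = mean activation of at least 80% with every replicate also reaching 80%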
Vif inh = blocks HIV Vif function; inhibition, % at 7.49 µM; HEK293T cells, Vif self-association by quenched fluorescence, imaging, 24 h; 0.35% of 340,000 active; AID 602346; in the data active = inhibition above about 50%, passing the limit was not always enough
Xi reactivation = reactivates the inactive X chromosome in mouse fibroblasts. XiGFP mouse fibroblasts, % GFP-positive cells imaging, 3 d; cells co-treated with 5-aza-dC sensitizer; scaled so ellipticine positive control = 100%. 0.055% of 360,000 active. activation, % at 7.58 µM. AID 743238;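 active = mean normalized replicate activation at least 10% and every replicate at or above 10%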
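System: 68-5-11 XiGFP fibroblast line; Timing: 3 days compound exposure; Compound dosing: one concentration, pinned; Benchmarks: positive control ellipticine, 6 µM final; Buffer or medium: DMEM containing 5-aza-dC.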
Hits are given with their value. Compounds with a hit are over-represented: about 2.6% of the library has one in this group of screens.

How did O=c1oc2ccccc2nc1/C=C(\O)c1ccccc1 do in these assays?
Wnt act: 40; Vif inh: inactive; Xi reactivation: inactive

What do the screens show for `CC(=O)c1cccc(NC(=O)c2sc3nc4n(c(=O)c3c2C)CCCC4)c1`?
Wnt act: inactive; esBAF inh: 49.0; MITF TRPM1 HTS: inactive; Vif inh: inactive; Xi reactivation: inactive

How did COc1ccccc1Nc1nc(N)nc(-c2oc3ccccc3c2C)n1 do in these assays?
esBAF inh: inactive; Vif inh: inactive

What do the screens show for `O=C(NCCCCNC(=O)c1ccccc1Cl)c1ccccc1Cl`?
Wnt act: inactive; esBAF inh: inactive; MITF TRPM1 HTS: inactive; Vif inh: inactive; Xi reactivation: inactive

What do the screens show for `Brc1ccc(/C=N/Nc2ccccc2)cc1`?
Wnt act: inactive; MITF TRPM1 HTS: 84; Vif inh: inactive; Xi reactivation: inactive

What do the screens show for `CNC[C@@H]1Oc2c(NS(=O)(=O)c3ccc(OC)cc3)cccc2C(=O)N([C@@H](C)CO)C[C@H]1C`?
Xi reactivation: inactive

Results for Cc1ccc(S(=O)(=O)Nc2ccccc2)cc1[N+](=O)[O-] ?
Wnt act: inactive; esBAF inh: inactive; MITF TRPM1 HTS: inactive; Vif inh: inactive; Xi reactivation: inactive

How did N#C/C(=C1/CCCCCN1)c1nc2ccccc2s1 do in these assays?
esBAF inh: 57.1; MITF TRPM1 HTS: inactive; Vif inh: inactive

Results for N/C(=N\OC(=O)c1ccc2c(c1)OCO2)c1cccc(Br)c1 ?
Wnt act: inactive; esBAF inh: 67; MITF TRPM1 HTS: 116; Vif inh: inactive; Xi reactivation: inactive

How did O=C(Nc1ccccc1)OCCCc1ccccc1 do in these assays?
Wnt act: inconclusive; esBAF inh: 57; MITF TRPM1 HTS: inactive; Vif inh: inactive; Xi reactivation: inactive

How did Cc1ccccc1Nc1nc(N)nc(-c2oc3ccccc3c2C)n1 do in these assays?
Wnt act: 47.0; Vif inh: inactive; Xi reactivation: inactive

Results for COc1ccc(-c2noc(-c3ccoc3C)n2)cc1OC ?
Wnt act: inactive; MITF TRPM1 HTS: 89; Vif inh: inactive; Xi reactivation: inactive

What do the screens show for `CN1C(=O)C(C)(C)c2cc(S(=O)(=O)N3CCCCCC3)ccc21`?
Wnt act: inactive; esBAF inh: inactive; Vif inh: 88; Xi reactivation: inactive

What do the screens show for `CCC(=O)Nc1cccc(NC(=S)NC(=O)c2ccccc2Cl)c1`?
MITF TRPM1 HTS: inactive; Vif inh: inactive

What do the screens show for `C[C@@H]1CN([C@H](C)CO)C(=O)Cc2cc(NC(=O)NC3CCCCC3)ccc2O[C@@H]1CN(C)C`?
esBAF inh: inactive; Xi reactivation: inactive

What do the screens show for `Cc1ccc(SCn2nnc3ccccc3c2=O)c(C)c1`?
Wnt act: inactive; MITF TRPM1 HTS: 109.9; Vif inh: inactive; Xi reactivation: inactive

How did COc1ccccc1Nc1nc2c(C)cccc2cc1C#N do in these assays?
Wnt act: inactive; esBAF inh: inactive; MITF TRPM1 HTS: inactive; Vif inh: inactive

Results for COc1ccc(C(=O)Nc2cnc(NC(=O)c3cccs3)cc2C)cc1 ?
Wnt act: inactive; esBAF inh: 46.9; MITF TRPM1 HTS: inactive; Vif inh: inactive; Xi reactivation: inactive

What do the screens show for `c1ccc2nc3c(nc2c1)[nH]c1ccccc13`?
Wnt act: 93; MITF TRPM1 HTS: inactive

How did CC(=Nc1cccc(C)c1)c1sc2ccccc2c1O do in these assays?
esBAF inh: 52.3; MITF TRPM1 HTS: inactive

Results for O=C(O)c1ccccc1C(=O)Nc1ccc(-n2ccc(C(F)(F)F)n2)cc1 ?
Wnt act: inactive; MITF TRPM1 HTS: inactive; Vif inh: inactive; Xi reactivation: inactive

Results for CCOc1ccc(NC(=O)CCCCn2c(=O)[nH]c3ccsc3c2=O)cc1 ?
Wnt act: 36.8; esBAF inh: inactive; MITF TRPM1 HTS: inactive; Vif inh: inactive

Results for C[C@H]1CN([C@@H](C)CO)C(=O)c2ccccc2-c2ccccc2CO[C@@H]1CN(C)Cc1ccc(Cl)c(Cl)c1 ?
Xi reactivation: inactive

What do the screens show for `C[C@H](CO)N1C[C@H](C)[C@@H](CN(C)Cc2ccc(C(F)(F)F)cc2)Oc2c(NC(=O)CCCCCC(=O)Nc3ccccc3N)cccc2C1=O`?
Xi reactivation: inactive

What do the screens show for `CC(C)c1ccc(-n2nc3ccc(N)cc3n2)cc1`?
Wnt act: 38; esBAF inh: inactive; MITF TRPM1 HTS: inactive; Vif inh: inactive; Xi reactivation: inactive

What do the screens show for `Cc1ccccc1-c1ccc2c(c1)O[C@@H](CN(C)C)[C@@H](C)CN([C@@H](C)CO)S2(=O)=O`?
esBAF inh: inactive; Xi reactivation: inactive

What do the screens show for `COc1cccc(C(=O)Nc2ccc(NC(=O)C3CCCCC3)nc2)c1`?
Wnt act: inactive; esBAF inh: inactive; MITF TRPM1 HTS: inactive; Vif inh: inactive

How did O=C(NC(=S)Nc1ccc(NC(=O)c2cccs2)cc1)c1ccco1 do in these assays?
Wnt act: inactive; esBAF inh: inactive; MITF TRPM1 HTS: inactive; Vif inh: inactive; Xi reactivation: inactive

What do the screens show for `Cc1nnc(SCCc2ccccc2)[nH]c1=O`?
esBAF inh: inactive; MITF TRPM1 HTS: inactive; Vif inh: inactive

Results for O=C(C[C@H]1C[C@H]2c3cc(NC(=O)Nc4ccc(F)cc4)ccc3O[C@H]2[C@@H](CO)O1)NC1CCCC1 ?
esBAF inh: inactive; Xi reactivation: inactive

How did O=C(Nc1cccc(F)c1)Nc1ccc2c(c1)CCC2 do in these assays?
Wnt act: 34.0; esBAF inh: 63.9; MITF TRPM1 HTS: inconclusive; Vif inh: inactive; Xi reactivation: inactive

What do the screens show for `COc1cc(/C=C/C(=O)NC(=O)c2ccccc2O)ccc1O`?
Wnt act: inactive; esBAF inh: inconclusive; MITF TRPM1 HTS: 83.6; Vif inh: inactive; Xi reactivation: inactive

Results for O=C(C[C@H]1CC[C@H]2[C@@H](COC[C@H](O)CN2S(=O)(=O)c2cccc(F)c2)O1)Nc1ccccc1 ?
esBAF inh: inactive; Xi reactivation: inactive

What do the screens show for `CCC(=O)N(C)C[C@H]1Oc2cc(-c3cncnc3)ccc2S(=O)(=O)N([C@@H](C)CO)C[C@H]1C`?
esBAF inh: inactive; Xi reactivation: inactive

What do the screens show for `Cc1c2ccccc2c(C)c2c1ccc1ccccc12`?
Wnt act: inactive; esBAF inh: inactive; MITF TRPM1 HTS: inactive; Vif inh: inactive; Xi reactivation: inactive

How did COc1cccc2c1OCC(C(=O)Nc1nccs1)=C2 do in these assays?
Wnt act: inconclusive; esBAF inh: inconclusive; MITF TRPM1 HTS: 119; Vif inh: inactive; Xi reactivation: inactive

What do the screens show for `CNc1nc(-c2ccccc2)[n+](-c2ccc(C)cc2)s1`?
MITF TRPM1 HTS: inactive; Vif inh: inactive
